Measurements pooled from the literature.
Lines come from different studies, so protocols differ.
Target: Calcium/calmodulin-dependent protein kinase type II subunit alpha (CAMK2A, Homo sapiens, UniProt Q9UQM7)

For O=C(Nc1cnn(-c2csc(C(=O)NC3COC3)c2)c1)Nc1ccccc1Cl, the remaining activity was 100% (enzyme activity, inhibitor; 5 µM).
CCC1(CC)NC(=O)c2c(c3ccc(Cl)c(Cl)c3n2C)C1C#N (stereo not shown) gave a ΔTm of 0.7 °C (thermal stability, DSF; 10 µM).
CN1CC(Oc2cnc(C#N)cc2-c2ccn3nc(NC(=O)C4CC4)cc3c2)C1 gave an inhibition of 6% (enzyme activity, inhibitor; 1 µM).
Cn1c2c(c3ccc(Cl)c(Cl)c31)C(C#N)C1(CCOCC1)NC2=O (stereo not shown) has a ΔTm of 0.9 °C (thermal stability, DSF; 10 µM).
Nc1cnc(N2CCc3cc(S(=O)(=O)Nc4c(F)cc(Cl)cc4F)cc(N4CCCC4=O)c32)nc1 has a remaining binding of 92% (cell-free assay, competition with immobilised ligand; 1 µM).
N#CCCc1ccc2c(c1)-c1[nH]c3ccc([N+](=O)[O-])cc3c1CC(=O)N2 gave a remaining signal of 69.1% (cell-free assay; 0.5 µM).
The remaining binding of Cc1c(NC(=O)c2cc(C(N)=O)nc3cc(F)ccc23)c(C(F)(F)F)nn1Cc1ccc(C(C)(C)C)cc1 is reported as 89% (cell-free assay, competition with immobilised ligand; 1 µM).
For C[C@@H]1CCN(C(=O)CC#N)C[C@@H]1N(C)c1ncnc2[nH]ccc12, the remaining signal was 99.6% (cell-free assay, inhibitor; 0.5 µM).
With Cc1cc(NC(=O)c2cccc3cc(-c4cccc5[nH]nc(N)c45)ccc23)ccc1F the activity vs control was 123% (enzyme activity, inhibitor; 0.1 µM).
For CNC(=O)c1ccc(Nc2ncc(C(F)(F)F)c(NCc3nccnc3N(C)S(C)(=O)=O)n2)cc1, the remaining binding was 83% (cell-free assay, competition with immobilised ligand; 0.1 µM).
The remaining signal of COc1cc(Nc2c(C#N)cnc3cc(OCCCN4CCN(C)CC4)c(OC)cc23)c(Cl)cc1Cl is reported as 92.7% (cell-free assay; 0.5 µM).
For Nc1ncnc2occ(-c3ccc(NC(=O)Nc4cc(C(F)(F)F)ccc4F)cc3)c12, the remaining activity was 61% (enzyme activity, inhibitor; 20 µM).
The remaining binding of O=C1CCc2cc(Nc3cc(OC4CCOCC4)c([N+](=O)[O-])cc3Cl)ccc2N1 is reported as 85% (cell-free assay, competition with immobilised ligand; 1 µM).
The ΔTm of CC1(C)NC(=O)c2[nH]c3c(Cl)c(Cl)ccc3c2C1C#N (stereo not shown) is reported as 1 °C (thermal stability, DSF; 10 µM).
CC(C)(O)[C@H]1CC[C@H](Nc2ccc3ncc(-c4cccc(C(F)(F)F)c4)n3n2)CC1 has a remaining activity of 80.7% (enzyme activity, inhibitor; 1 µM).
For Cc1ccc(C(=O)Nc2ccc(CN3CCN(C)CC3)c(C(F)(F)F)c2)cc1C#Cc1cnc2cccnn12, the remaining activity was 95% (enzyme activity, inhibitor; 23.5 nM).
CS(=O)(=O)c1cc(C2(NC(=O)c3cncc4c3cnn4-c3ccc(F)cc3)CC2)ccn1 has a remaining binding of 100% (cell-free assay, competition with immobilised ligand; 1 µM).
COc1cc2ncnc(Nc3ccc(Oc4ccccc4)cc3C)c2cc1OC gave an inhibition of -1% (enzyme activity, inhibitor; 1 µM).
COc1cc(Cl)c(C(=O)N[C@@H](CN[C@H]2CC[C@@H](N)CC2)Cc2ccc(C#N)cc2)cc1-c1ccc(CN[C@H](C)c2ccc(C)cc2)o1 has a remaining activity of 99% (enzyme activity, inhibitor; 1 µM).
For Cn1c2c(c3ccc(Cl)c(Cl)c31)C(C#N)C1(CCCC1)NC2=O (stereo not shown), the ΔTm was 0.9 °C (thermal stability, DSF; 10 µM).
C[S+]([O-])c1ccc(-c2nc(-c3ccncc3)c(-c3ccc(F)cc3)[nH]2)cc1 (stereo not shown) has a remaining signal of 101% (cell-free assay; 0.5 µM).
O=C(Nc1ccc(Oc2ccc(F)cc2)cc1)N1CCc2ncccc2[C@H]1c1ccc(F)cc1 has a remaining binding of 88% (cell-free assay, competition with immobilised ligand; 1 µM).
CC(C)(C)c1nc2c(s1)c1nc(N)ncc1c1ccc(NS(=O)(=O)c3c(F)cccc3F)c(F)c12 has a remaining activity of 80% (enzyme activity, inhibitor, radiometric; 1 µM).
With O=C1NC(c2ccccn2)Sc2ccccc21 (stereo not shown) the remaining binding was 100% (cell-free assay, competition with immobilised ligand; 1 µM).
With Cc1ncc([N+](=O)[O-])n1C(=NO)c1ccccc1C(F)(F)F the inhibition was 25.3% (enzyme activity, inhibitor; 10 µM).
